The source of these data is ChEMBL document CHEMBL4354840, “Discovery of a Small Side Cavity in Sphingosine Kinase 2 that Enhances Inhibitor Potency and Selectivity” (J Med Chem, 2020).

As a reminder, the inhibition is the change of the read-out against control, counted positive when it falls. In general, Ki refers to a measure of affinity in units of concentration, obtained from inhibition or displacement. In general, inhibition in vivo refers to the share of the control response that was lost under treatment. A high value points to strong suppression.

Calls of active or inactive are those of the source. No cut-off for these calls is given here.

The subject of data set [1] is Saccharomyces cerevisiae. Kind of data set: Toxicity against Saccharomyces cerevisiae KYA1 assessed as cell death at >3 uM incubated for 24 to 48 hrs. In kind it is organism-based. The note with it: in vivo.
The target of data set [2] is T1, Sphingosine kinase 2 (Homo sapiens) (UniProt Q9NRA0).
T1 sequence (whole entry): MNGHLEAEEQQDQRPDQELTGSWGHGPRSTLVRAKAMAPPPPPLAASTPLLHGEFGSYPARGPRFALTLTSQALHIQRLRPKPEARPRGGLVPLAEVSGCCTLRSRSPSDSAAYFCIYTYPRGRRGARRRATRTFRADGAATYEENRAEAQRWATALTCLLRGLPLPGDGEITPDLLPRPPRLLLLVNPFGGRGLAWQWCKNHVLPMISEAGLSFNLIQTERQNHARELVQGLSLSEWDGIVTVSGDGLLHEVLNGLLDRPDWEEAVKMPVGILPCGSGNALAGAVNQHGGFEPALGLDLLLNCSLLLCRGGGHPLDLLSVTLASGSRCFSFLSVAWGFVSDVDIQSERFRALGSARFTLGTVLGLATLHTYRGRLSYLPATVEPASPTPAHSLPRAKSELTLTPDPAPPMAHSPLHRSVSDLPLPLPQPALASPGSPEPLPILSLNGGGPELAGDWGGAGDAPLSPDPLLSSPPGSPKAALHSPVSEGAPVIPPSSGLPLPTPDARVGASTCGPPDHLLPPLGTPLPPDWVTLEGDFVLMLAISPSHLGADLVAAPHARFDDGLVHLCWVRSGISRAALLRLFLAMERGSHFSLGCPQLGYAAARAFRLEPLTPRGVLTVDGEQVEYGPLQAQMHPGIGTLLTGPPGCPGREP
Kind of data set: Inhibition of recombinant human SphK2 transfected in HEK293T cells at 0.3 uM using D-erythro-sphingosine as substrate incubated for 20 mins in presence of [gamma32P]-ATP by liquid scintillation counting method relative to control. The format is cell-based. The procedure, abridged:
(§1)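 Human SphK2 recombinant protein isolated from cell lysate. Reaction contained 10 μM sphingosine and 250 μM γ-[32P]ATP, with or without inhibitor. Product was read by scintillation counting. Activity is expressed as % of the no-inhibitor control. Compounds were tested at 1.0 and 0.3 μM in triplicate.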

The target of data set [3] is T2, Sphingosine kinase 2 (Homo sapiens, UniProt Q9NRA0).
T2 sequence (Q9NRA0 whole entry): T1 sequence (whole entry)
Nature of the data set: Inhibition of recombinant human SphK2 expressed in baculovirus infected Sf9 cells assessed as decrease in [33P]S1P production using varying level of D-erythro-sphingosine as substrate in presence of [gamma33P]-ATP by scintillation proximity assay. On the technique in general: SPA uses beads or plates that emit light when radiolabelled molecules are held near them.

The test system of data set [4] is Mus musculus. Kind of data set: In vivo inhibition of SphK2 in C57BL/6 mouse assessed as Cmax required for two-fold increase in sphingosine-1-phosphate level in blood at 10 mg/kg, ip administered as single dose measured after 4 hrs by LC-MS/MS analysis. In kind it is functional, organism-based. On the set-up: dose 10 mg/kg. A digest of the protocol: (§2)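 Male C57BL/6 mice, 8–10 weeks old, received a single i.p. dose of vehicle or 10 mg/kg inhibitor in 2% hydroxypropyl-β-cyclodextrin. Retro-orbital whole blood was taken at 0.5, 1, 2, 4, 6 and 8 h. 10 μL of blood was analysed by LC/MS for S1P and compound. Groups were compared to vehicle by unpaired t-test.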

Data set [5] concerns Mus musculus. Kind of data set: In vivo inhibition of SphK2 in C57BL/6 mouse assessed as increase in sphingosine-1-phosphate level in blood at 10 mg/kg, ip administered as single dose and measured upto 6 hrs post-treatment by LC-MS/MS analysis. The format is functional, organism-based. A digest of the protocol:
as §2

In data set [6] the target is T1, Sphingosine kinase 2 (Homo sapiens). Nature of the data set: Inhibition of recombinant human SphK2 transfected in HEK293T cells at 1 uM using D-erythro-sphingosine as substrate incubated for 20 mins in presence of [gamma32P]-ATP by liquid scintillation counting method relative to control. The procedure, abridged:
as §1

The subject of data set [7] is Mus musculus. Nature of the data set: In vivo inhibition of SphK2 in C57BL/6 mouse assessed as increase in sphingosine-1-phosphate level in blood at 10 mg/kg, ip administered as single dose and measured at 4 hrs post-treatment by LC-MS/MS analysis relative to control. In kind it is functional. The procedure, abridged: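 Male C57BL/6 mice, 8–10 weeks old, given one i.p. injection of 10 mg/kg or vehicle (2% hydroxypropyl-β-cyclodextrin). Whole blood taken from the retro-orbital sinus at 0.5, 1, 2, 4, 6 and 8 h. 10 μL of blood processed for S1P by LC-MS/MS. S1P compared with vehicle-injected controls by unpaired t-test.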

Data set [8] deals with T3, Sphingosine kinase 2 (Mus musculus, UniProt Q9JIA7).
T3 sequence (Q9JIA7 whole entry): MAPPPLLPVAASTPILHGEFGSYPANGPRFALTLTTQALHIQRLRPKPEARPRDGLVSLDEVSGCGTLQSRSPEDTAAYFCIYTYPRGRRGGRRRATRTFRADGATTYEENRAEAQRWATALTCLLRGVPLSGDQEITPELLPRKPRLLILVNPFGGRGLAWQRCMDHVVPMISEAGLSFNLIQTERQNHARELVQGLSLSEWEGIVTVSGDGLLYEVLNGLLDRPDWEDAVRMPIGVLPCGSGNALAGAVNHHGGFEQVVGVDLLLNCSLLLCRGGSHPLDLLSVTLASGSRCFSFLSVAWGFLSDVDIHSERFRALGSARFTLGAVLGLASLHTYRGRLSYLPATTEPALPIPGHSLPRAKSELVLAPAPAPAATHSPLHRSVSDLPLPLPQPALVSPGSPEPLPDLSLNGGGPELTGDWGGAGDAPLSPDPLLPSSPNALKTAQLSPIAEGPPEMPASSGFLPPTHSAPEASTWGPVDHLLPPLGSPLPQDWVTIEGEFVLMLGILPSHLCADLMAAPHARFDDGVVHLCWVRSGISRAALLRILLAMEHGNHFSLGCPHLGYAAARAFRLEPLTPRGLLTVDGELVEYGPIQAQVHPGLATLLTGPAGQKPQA
Nature of the data set: Inhibition of recombinant mouse SphK2 expressed in baculovirus infected Sf9 insect cells using D-erythro-sphingosine as substrate measured after 30 mins in presence of [gamma32P]-ATP by liquid scintillation counting method.

For data set [9], the system named is Rattus norvegicus. Nature of the data set: Decrease in sphingosine-1-phosphate level in rat blood at 10 mg/kg relative to control. In kind it is functional.

On to `CCc1cc(-c2noc([C@@H]3CCCN3C(=N)N)n2)ccc1OCc1ccc(C(F)(F)F)cc1.Cl`, for which the Activity entry in [1] is reported as “Toxic”. In data set [2], the inhibition is 42%.
Consider `COc1cc(-c2noc([C@@H]3CCCN3C(=N)N)n2)ccc1OCc1ccc(C(F)(F)F)cc1`, for which the inhibition in [2] is 15%.
Turning to `Cl.N=C(N)N1CCC[C@H]1c1nc(-c2ccc(OCc3ccc(C(F)(F)F)cc3)c(C3CC3)c2)no1`, the Activity result in data set [1] is “Toxic”. In addition, in data set [2], the inhibition stood at 52%. The inhibition constant (Ki) in [3] was determined as 186 nM.
For `Cl.N=C(N)N1CCC[C@H]1c1nc(-c2ccc(OCc3ccc(C(F)(F)F)cc3)c(C(F)(F)F)c2)no1`, the Activity result in data set [1] is on record as “Toxic”. For the same compound, in data set [4], the Cmax turned out to be 8 µM. Also, in data set [5], the inhibition entry was “Active”. The values for the inhibition in [2] and in data set [6] were 65% and 77%, respectively. The Ki in [3] was 89 nM. Also, the “fold change (FC)” value in data set [7] came out at 2.
For the compound `Cc1cc(-c2noc([C@@H]3CCCN3C(=N)N)n2)ccc1OCc1ccc(C(F)(F)F)cc1`, in [2], the inhibition is 3%.
With `CCCc1cc(-c2noc([C@@H]3CCCN3C(=N)N)n2)ccc1OCc1ccc(C(F)(F)F)cc1.Cl`, the Activity result in data set [1] is on record as “Toxic”. Further, the inhibition in data set [2] came to 60%. Besides, in data set [3], the Ki was found to be 201 nM.
Take `N=C(N)N1CCC[C@H]1c1nc(-c2ccc(OCc3ccc(C(F)(F)F)cc3)c(Br)c2)no1`: the inhibition in data set [2] turned out to be 24%.
On to `N=C(N)N1CCC[C@H]1c1nc(-c2ccc(OCc3ccc(C(F)(F)F)cc3)c(-c3ccc(C(F)(F)F)cc3)c2)no1`, for which the inhibition in data set [2] is 12%.
Regarding `Cc1cc(-c2noc([C@@H]3CCCN3C(=N)N)n2)cc(C)c1OCc1ccc(C(F)(F)F)cc1`, the inhibition in data set [2] was determined as 23%.
`N=C(N)N1CCC[C@H]1c1nc(-c2ccc(OCc3ccc(C(F)(F)F)cc3)c(-c3ccccc3)c2)no1`: the inhibition in data set [2] was found to be 28%.
For the compound `CCCCCCCCOc1ccc(-c2noc([C@@H]3CCCN3C(=N)N)n2)cc1C(F)(F)F`, the inhibition constant Ki in data set [8] amounted to 400 nM.
In the case of `N=C(N)N1CCC[C@H]1c1nc(-c2ccc(OCc3ccc(C(F)(F)F)cc3)cc2)no1`, in data set [2], the inhibition came out at 2%.
For `C=CCc1cc(-c2noc([C@@H]3CCCN3C(=N)N)n2)ccc1OCc1ccc(C(F)(F)F)cc1.Cl`, in data set [1], the Activity entry was “Toxic”. For the same compound, the inhibition in data set [2] was found to be 59%.
For `N=C(N)N1CCC[C@H]1c1nc(-c2ccc(OCc3ccc(C(F)(F)F)cc3)c(-c3ccc(F)cc3)c2)no1`, in data set [2], the inhibition is 31%.
Same read-out and setting: the same measure for `N=C(N)N1CCC[C@H]1c1nc(-c2ccc(OCc3ccc(C(F)(F)F)cc3)c(F)c2)no1`: 23%; for `N=C(N)N1CCC[C@H]1c1nc(-c2ccc(OCc3ccc(C(F)(F)F)cc3)c(Cl)c2)no1`: 33%; for `N=C(N)N1CCC[C@H]1c1nc(-c2ccc(OCc3ccc(C(F)(F)F)cc3)c([N+](=O)[O-])c2)no1`: 33%.
As to `N=C(N)N1CCC[C@H]1c1nc(-c2ccc(OCc3ccc(C(F)(F)F)cc3)cc2Cl)no1`, in data set [2], the inhibition came out at 40%.
In the case of `CC(C)c1cc(-c2noc([C@@H]3CCCN3C(=N)N)n2)ccc1OCc1ccc(C(F)(F)F)cc1.Cl`, the Activity entry in [1] is given as “Toxic”. The inhibition in data set [2] is 67%. Further, in data set [3], the inhibition constant Ki amounted to 192 nM.
`CCCCCCCCc1ccc(-c2noc(C[C@@H]3CCCN3C(=N)N)n2)cc1` gave an inhibition in vivo at 10 mg/kg in data set [9] of 80%.
As to `CC(C)(C)c1cc(-c2noc([C@@H]3CCCN3C(=N)N)n2)ccc1OCc1ccc(C(F)(F)F)cc1.Cl`, the Activity entry in [1] is recorded as “Toxic”. Moreover, the inhibition in data set [2] turned out to be 66%. Moreover, the inhibition constant Ki in [3] was found to be 197 nM.
In the case of `N=C(N)N1CCC[C@H]1c1nc(-c2ccc(OCc3ccc(C(F)(F)F)cc3)cc2C(F)(F)F)no1`, the inhibition in data set [2] amounted to 35%.
For `N=C(N)N1CCC[C@H]1c1nc(-c2ccc(OCc3ccc(C(F)(F)F)cc3)c(-c3ccncc3)c2)no1`, in data set [2], the inhibition was determined as 8%.
Consider `CCCCCCCCOc1ccc(-c2noc([C@@H]3CCCN3C(=N)N)n2)cc1`, for which the inhibition came to 3% in data set [2] and 8% in data set [6].
